Measurements collected from several papers.
Cell line: HL-60
Read-out: cell growth or viability

COc1cc(-c2nc(C(=O)Nc3nnc(-c4cc5ccccc5n4C)s3)cc3c2[nH]c2ccccc23)cc(OC)c1OC  IC50 (MTT; 72 h): 10 µM
COc1cc(/C=C/C(=O)CC(=O)/C=C/c2ccc(O)c(OC)c2)ccc1O  IC50 (resazurin; 72 h; dark): 4.1 µM
Nc1ncc(-c2cnn(C3CCNCC3)c2)cc1-c1nnc(CC2CC2)o1  IC50 (trypan blue; 72 h): 0.678 µM
CCn1c(-c2nnc(NC(=O)c3cc4c([nH]c5ccccc54)c(-c4ccc(OC)cc4)n3)s2)cc2ccccc21  IC50 (MTT; 72 h): 46.2 µM
N[C@@H](CC(=O)N1CCN(C(c2ccc(F)cc2)c2ccc(F)cc2)CC1)C(=O)N1Cc2ccccc2C1  IC50 (ATP luminescence; 48 h): 2.71 µM
O=C(Nc1nnc(-c2cc3ccccc3[nH]2)s1)c1cc2c([nH]c3ccccc32)c(-c2ccccc2)n1  IC50 (MTT; 72 h): 8.25 µM
CN1c2ccccc2C(=O)N2[C@H](C(=O)Nc3ccc(/C=C/C(=O)NO)cc3)Cc3c([nH]c4ccccc34)[C@@H]12  IC50: 0.63 µM
COc1ccc(C(=O)c2ccccc2)c(O)c1  IC50 (resazurin; 72 h; dark): ~120 µM
CC(C)[C@H](N)C(=O)N1CCC[C@H]1B(O)O  IC50 (ATP luminescence; 48 h): 0.115 µM
CCCON(Cc1ccc(C(=O)NO)cc1)C(=O)Nc1ccc(N(C)C)cc1  IC50 (ATP luminescence; 72 h): 12.9 µM
COc1ccc(-c2nc(C(=O)Nc3nnc(-c4cc5ccccc5[nH]4)s3)cc3c2[nH]c2ccccc23)cc1  IC50 (MTT; 72 h): 3.83 µM
CC(C)C[C@H](NC(=O)[C@H](Cc1ccccc1)NC(=O)c1cnccn1)B(O)O  IC50 (ATP luminescence): 0.0041 µM
